Reference: ChEMBL document CHEMBL3612047, “Synthesis, antiproliferative activity and possible mechanism of action of novel 2-acetamidobenzamides bearing the 2-phenoxy functionality” (Bioorg Med Chem, 2015)

Assays:
K562 [1] = experiment: Growth inhibition of human K562 cells at 10 uM incubated for 24 hrs by trypan blue dye exclusion assay; format: functional; conditions: K562, 24 h, read-out: GI
Outline: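 K562 cells in medium with 5% FBS at 37 °C, 5% CO₂. About 2 × 10⁵ cells/mL cultured 24 h, then compound added at 10 μM. After 24 h exposure, cells counted by hemocytometer and viability scored by trypan blue exclusion, reported as percent growth inhibition.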

K562 [2] = experiment: Growth inhibition of human K562 cells incubated for 24 hrs by trypan blue dye exclusion assay; format: functional, cell-based; conditions: K562, 24 h
Outline: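 K562 cells, about 2 × 10⁵ cells/mL, precultured 24 h, then exposed 24 h to a range of compound concentrations. Viable cells counted by hemocytometer with trypan blue exclusion to derive IC₅₀.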

[3] = Cytotoxicity against human HuDe cells incubated for 72 hrs by MTT assay; format: cell-based
Outline: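 HuDe primary culture from human epidermis, seeded at 2 × 10⁴ cells/mL. Test drugs at different concentrations, or 0.1% DMSO, added 24 h after seeding, with 72 h exposure. MTT (5 mg/mL in PBS) then applied for 3 h at 37 °C. Formazan solubilized with isopropanol/triton X-100/HCl and read at 570 nm with 690 nm blank.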

K562 [4] = experiment: Selectivity index, ratio of IC50 for human HuDe cells to IC50 human K562 cells
Outline: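 Index taken as the ratio of HuDe to K562 IC₅₀. For K562: about 2 × 10⁵ cells/mL, compounds added at graded concentrations, viable count by trypan blue exclusion with a hemocytometer after 24 h. For HuDe primary epidermal cells: 2 × 10⁴ cells/mL, drugs or 0.1% DMSO added 24 h after seeding, MTT read at 570 nm (690 nm blank) after 72 h.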

[5] = Growth inhibition of human NCI60 cells assessed as cell growth level at 10 uM by NCI standard protocol based method; format: functional; design: scale not given: the % may be the effect or the level left
Outline: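 NCI 60-cell-line screen (leukemia, lung, colon, melanoma, renal, ovarian, brain, breast, prostate) run to the NCI standard protocol. Single high dose of 10⁻⁵ M, read as growth percent. Mean graph midpoint is the arithmetic mean over all lines tested.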

Compound | inhibition of growth at 10 µM (K562 [1]) | IC50 (K562 [2]) | IC50 [3] | Ratio IC50 (K562 [4]) | Activity [5]
Cc1ccccc1OCC(=O)Nc1ccc(Cl)cc1C(N)=O | 75.9% | 1.61 µM | 27.3 µM | 16.96 | 
COc1ccc(NC(=O)COc2ccccc2C)c(C(N)=O)c1 | 40.1% |  |  |  | 
Cc1ccc(OCC(=O)Nc2ccc(I)cc2C(N)=O)cc1 | 49.8% | 10 µM | 356 µM | 35.57 | 
Cc1ccc(OCC(=O)Nc2ccccc2C(N)=O)cc1 | < 10% |  |  |  | 
Cc1ccc(NC(=O)COc2cccc(Cl)c2Cl)c(C(N)=O)c1 | 30.8% |  |  |  | 
Cc1ccc(NC(=O)COc2ccccc2C)c(C(N)=O)c1 | 45.6% |  |  |  | 
NC(=O)c1cc(Cl)ccc1NC(=O)COc1ccc(Cl)cc1Cl | 18.8% |  |  |  | 
NC(=O)c1ccc(NC(=O)COc2ccccc2)cc1 | 23.7% |  |  |  | 
NC(=O)c1ccccc1NC(=O)COc1ccccc1 | 57.4% | 8.9 µM | 523 µM | 58.76 | 
NC(=O)c1ccccc1NC(=O)COc1cccc(Cl)c1Cl | < 10% |  |  |  | 
COc1cc2c(c(OC)c1OC)-c1ccc(OC)c(=O)cc1[C@@H](NC(C)=O)CC2 [COLCHICINE] | 63.6% |  |  |  | 
Cc1ccccc1OCC(=O)Nc1ccccc1C(N)=O | 19.7% |  |  |  | 
Cc1ccc(OCC(=O)Nc2ccc(C)cc2C(N)=O)cc1 | 30.3% |  |  |  | 
COc1cc(NC(=O)COc2cccc(Cl)c2Cl)c(C(N)=O)cc1OC | 17.7% |  |  |  | 
NC(=O)c1cccc(NC(=O)COc2ccccc2)c1 | < 10% |  |  |  | 
NC(=O)c1cc(I)ccc1NC(=O)COc1ccc(Cl)cc1Cl | 74.7% | 6.9 µM | 33.8 µM | 4.9 | 87.28%
COc1ccc(NC(=O)COc2ccc(C)cc2)c(C(N)=O)c1 | 48.1% |  |  |  | 
Cc1ccc(OCC(=O)Nc2ccc(Cl)cc2C(N)=O)cc1 | 24.1% |  |  |  | 
NC(=O)c1ccccc1NC(=O)COc1ccc(Cl)cc1Cl | < 10% |  |  |  | 
Cc1ccc(NC(=O)COc2ccc(Cl)cc2Cl)c(C(N)=O)c1 | 35.4% |  |  |  | 
Cc1ccc(NC(=O)COc2ccccc2)c(C(N)=O)c1 | 72% | 4.7 µM | 99.3 µM | 21.13 | 
